The subject of this data set is MS2 coat protein. Nature of the data set: apparent Kd, MS2 coat protein; higher = weaker binding; RNA-MaP array; FMN 200 µM where present. In short, it runs like this: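 Green signal from SNAP-549-labelled MS2 coat protein was normalised to red-channel RNA signal and to the median Fmax of control clusters. The protein was titrated from 0.7 or 1.5 nM, doubling to 3 µM, without and then with constant ligand, over designs transcribed by stalled E. coli RNA polymerase on Illumina sequencing-chip clusters, in 100 mM Tris-HCl pH 7.5, 80 mM KCl, 4 mM MgCl2, BSA, DTT, yeast tRNA and Tween-20. The apparent Kd is the median of filtered per-cluster binding-curve fits.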

[1] abbreviates: designed as: OFF switch for flavin mononucleotide, no ligand.
[2] abbreviates: ligand present: flavin mononucleotide, designed as: OFF switch for flavin mononucleotide.
[3] abbreviates: designed as: ON switch for flavin mononucleotide, no ligand.
[4] abbreviates: ligand present: flavin mononucleotide, designed as: ON switch for flavin mononucleotide.

For orientation: apparent Kd means the concentration giving half-maximal binding under the conditions of the assay.

For “UAUAUAUAGUAAGGAUAUAUAUUUUUUUUAUAAAUAGAAGGUACAGACAUGAGGAUCACCCAUGUUAUAAUAUGGACAUGUGGA”, the “apparent Kd” value by setting is: under setting [1], 101 nM; under setting [2], 101 nM.

Take “AAGGCGUCAGGAUAUCCAAUAUAUGACAUGAGGAUCACCCAUGUUUCCACUCGUACCUCCGGAGAAGGGACGAAUA”: the “apparent Kd” value runs as follows: under setting [1], 29.1 nM; under setting [2], 27.5 nM.

Take “UUAAAUCAUGUAGGAUAUGCAUGGCGAAGCUACGCAGAAGGACAUGAGGAUCACCCAUGUUCGAGCGUCUGAGUACAGAUGCAA”: the “apparent Kd” value by setting is: under setting [1], 19.1 nM; under setting [2], 59.8 nM.

In the case of “CCGAUAAUGUAGGAUAUCGUAUCGGAAACGAUACGAGAAGGGCAAACAUGAGGAUCACCCAUGUUCCUUAACGG”, the “apparent Kd” value is, setting by setting: under setting [1], 17.4 nM; under setting [2], 18.5 nM.

Turning to “CUAGCGGAUGUAGGAUAUCGGACUGUUUCAGUCUGAGAAGGACAUGAGGAUCACCCAUGUAUUGCUGCGUGAGUAGCACGCUAG”, the “apparent Kd” value reads like this: under setting [1], 19.1 nM; under setting [2], 30.2 nM.

In the case of “ACGCAGAGAGGAUAUACAUGAGGAUCACCCAUGUAUAAACGCACUAACUCUCCUCACUGUAGAAGGCUCAUGCA”, the “apparent Kd” value reads like this: under setting [1], 11.7 nM; under setting [2], 20.4 nM.

Regarding “UGUAGUUACGUAGGAUAUCCACGGGCACCCGUAGGAGAAGGACGCUGGACAUGAGGAUCACCCAUGUAUAGAUGGGUGCCUUUC”, the “apparent Kd” value came to 125 nM under setting [1] and 206 nM under setting [2].

As for “AGCAUGGUAGGAUAUACGGAGCAUUAGGGUUUGUUGUGUGGACAUGAGGAUCACCCAUGUAGAAGGGCCGUGCA”, the “apparent Kd” value reads like this: under setting [1], 47 nM; under setting [2], 64.2 nM.

For “GAACGUGAUGUAAGGAUAUGUAGCCAUCGAGGCGUAUAGAAGGUACAUGAGGAUCACCCAUGUGAGCUCGUUAU”, the “apparent Kd” value under setting [1] was 36.7 nM and the “apparent Kd” value under setting [2] stood at 44.6 nM.

In the case of “AUGUUAGGGAGAGGAUAUUGACAUGAGGAUCACCCAUGUAUUUGGGAGUGUUUACUGAAUUCUUACGAGAAGGCUUACGAAAUU”, the “apparent Kd” value under setting [1] was 396 nM and the “apparent Kd” value under setting [2] was determined as 242 nM.

As for “AUAAAGCGUGCUACGCAAAAUAACGCAGAAGGCCAACAUGAGGAUCACCCAUGUAAAAGAAAGAUGGAGGAUAUGCGGUUUGGC”, the “apparent Kd” value came out at 46.6 nM under setting [3] and 5.74 nM under setting [4].

As for “UUACUAUAACAGAAGGGUAGAUAAUAUAUAAAUGCAGGAUAUGUUACAUGAGGAUCACCCAUGUUUCACCCACAUGAGGAUCAC”, the “apparent Kd” value is, setting by setting: under setting [1], 27.9 nM; under setting [2], 55.4 nM.

Consider “CUGUGACGGAUCCAGAAUUACAACAUGAGGAUCACCCAUGUACAGGAUAUCGGGUUGAUAGGCGCCGAGAAGGGUAUGAUCACG”, for which the “apparent Kd” value is 137 nM under setting [1] and 121 nM under setting [2].

Take “GGUCCAUCAUGAGGAUAUGGCACCUUAUUGGUGCCAGAAGGCAUGUCUUUAGACAUGAGGAUCACCCAUGUAAAUAAUUGGACC”: the “apparent Kd” value by setting is: under setting [3], 1030 nM; under setting [4], 92.5 nM.

Consider “UUGGACGUCGUAGGAUAUGUAGGAUAUUCCUACAUGAGGAUCACCCAUGUUGACAUGAAAGAAGGACAGAAGGACGAUGUCCAU”, for which the “apparent Kd” value is 144 nM under setting [3] and 5.77 nM under setting [4].

For “AAAUUUAACGAAGGAUAUGCUAACAUGAGGAUCACCCAUGUGUGCUUUGUGUUGCUGAAAUUGGAGCAGAAGGUCGUAUACAUA”, the “apparent Kd” value is, setting by setting: under setting [1], 95.4 nM; under setting [2], 145 nM.

Take “GUCAGCUCGUGAGGAUAUACAACACUGCCUCGGCAGUGUAUUAAGAUCACAUGAGGAUCACCCAUGUAGAAGGCACGAGCUGAU”: the “apparent Kd” value is, setting by setting: under setting [1], 13.4 nM; under setting [2], 214 nM.

Regarding “CCCUCACAUGAGGAUCACCCAUGUUAGGAUAUCUACCAGGAGCUAUGAUUAGCCCAACGGAGAAGGAACGUGCA”, the “apparent Kd” value came to 17.9 nM under setting [1] and 17.4 nM under setting [2].

Take “AGCAGACGAGGAUAUAGAUUUAGAUACAUGAGGAUCACCCAUGUAUAGAUGUAUUUAGAUUUAGAAGGCGUCUGCU”: the “apparent Kd” value by setting is: under setting [1], 211 nM; under setting [2], 221 nM.

For “UGGUACAUGAGGAUCACCCAUGUAAGAGCCCUCAUGCGAUGUAGAAGGAUAAUGGGAGUACUGCUAUAGGAUAUACAUGAGUUU”, the “apparent Kd” value under setting [1] was 145 nM and the “apparent Kd” value under setting [2] is 147 nM.

For “AUACUCGUUGUGAGGAUAUCGUUUUCGUCACGGAUCGAGAAGGCACAUGAGGAUCACCCAUGUUUGACGUGAAU”, the “apparent Kd” value by setting is: under setting [1], 17.1 nM; under setting [2], 44.3 nM.

For “UCAUUUAAUACAGGAUAUGUUAGUAUACAGUUGAUUGGUUAUUACAUAAUAACAGAAGGGUAGAACAUGAGGAUCACCCAUGUA”, the “apparent Kd” value under setting [3] worked out at 254 nM and the “apparent Kd” value under setting [4] came out at 131 nM.

In the case of “UGUGUGAGACAGGAUAUGCCGGUUGAAUUGCUGGUAGAAGGGUCUACAUGAGGAUCACCCAUGUGGCCGGUUGG”, the “apparent Kd” value reads like this: under setting [1], 18.7 nM; under setting [2], 25.5 nM.

On to “CGUGCGUAUGUGAGGAUAUGCUGGUCCUUGGAUCGGCAGAAGGCACAUGAGGAUCACCCAUGUGGUGUCGUACA”, for which the “apparent Kd” value under setting [1] is 312 nM and the “apparent Kd” value under setting [2] was determined as 43.2 nM.

Turning to “UGUUGUAUUACAGGAUAUCUAUUAGAUUUAUUUAGAGAAGGGUAUUCACAUGAGGAUCACCCAUGUAUAUACGAGGAAGUUGUG”, the “apparent Kd” value runs as follows: under setting [3], 57 nM; under setting [4], 58.6 nM.

Regarding “GGACGACACAUGAACAUGAGGAUCACCCAUGUAAAUUCUCAUGAGGAUAUGGAUCCUAAUUGGAUCCAGAAGGCAUGGUCGUCC”, the “apparent Kd” value came to 1150 nM under setting [3] and 380 nM under setting [4].

As to “GCAGCACAGUUUUACAUGAGGAUCACCCAUGUCUAUUGAGAUGAGGAUAUGCAUCGAAUGAAGUUGCAGAAGGCAUUGUGCUGC”, the “apparent Kd” value came out at 11.2 nM under setting [3] and 6.46 nM under setting [4].

As for “CAGGUAGACUGAGGAUAUACAAUAAGACCUAGUCUAUCUAGGUCCCUCACAUGAGGAUCACCCAUGUAGAAGGCAGUCUGCCUG”, the “apparent Kd” value runs as follows: under setting [1], 51.5 nM; under setting [2], 636 nM.

For the sequence “GUAGAGUAAGGAUAUGUUGAAUAGGAUAGAAUGGUUAGAAAGCAGAAGGUACAUGAGGAUCACCCAUGUAAUGU”, the “apparent Kd” value reads like this: under setting [1], 22.6 nM; under setting [2], 21 nM.

For “AAUUUAAUACAUGAGGAUCACCCAUGUAAAUUAAUUAAGAUCAAGGAUAUCAGCUCGAUUAGAGCUGAGAAGGUGAUCACAUGU”, the “apparent Kd” value was determined as 368 nM under setting [3] and 99.4 nM under setting [4].

As for “AUAGGUUAAGGAGGAUAUAGAGGGAGAAGUAAACAUGAGGAUCACCCAUGUAUUUAAUUAGUUUACUAGAAGGCUUAUGAUUGU”, the “apparent Kd” value runs as follows: under setting [3], 39.2 nM; under setting [4], 43.7 nM.

As to “GGUUAAUAUCGAGGAUAUGUCUAGACACAUGAGGAUCACCCAUGUAUGUGUAUAGAAGGCGAUAUUAACAGCAUGUUACAUGCA”, the “apparent Kd” value runs as follows: under setting [3], 43.3 nM; under setting [4], 16.4 nM.

On to “CGGUCGAUGUAAGGAUAUCGACUGGAUAACAGUCGAGAAGGUACAUGAGGAUCACCCAUGUAAACCUAUAAUAAAUAACGACCG”, for which the “apparent Kd” value reads like this: under setting [1], 11.2 nM; under setting [2], 14.6 nM.

“CCUCGACAUGAGGAUCACCCAUGUCAGGAUAUUGUGUAUCGGGUUUUUUACGGAAAGGCGAGAAGGGAUGUGUG”: the “apparent Kd” value reads like this: under setting [1], 18.4 nM; under setting [2], 16.9 nM.

Consider “UAUUAUCACGAAGGAUAUGCUUACAUGAGGAUCACCCAUGUAUGUAUAUUGAUCCAGCGUAUUGAGCAGAAGGUCGUGAGUAAA”, for which the “apparent Kd” value runs as follows: under setting [1], 21.8 nM; under setting [2], 75.8 nM.

Turning to “CUGCUAGUUGAGAAGGGACAACUUGGUGAUCGGACAUGAGGAUCACCCAUGUCAGGAUAUCAGGGUAGACCCAGCAGGGUGAAA”, the “apparent Kd” value under setting [1] amounted to 6.56 nM and the “apparent Kd” value under setting [2] was found to be 7.83 nM.

Values taken from the EternaBench riboswitch data.
